ChEMBL document CHEMBL1156749 (Bioorg Med Chem Lett, 2009)
pKi: −log10 of the molar value.

Assays:
Transporter = Transporter (Rattus norvegicus, UniProt Q63380); test: Displacement of [3H]nisoxetine from NET in rat brain; assay type: tissue-based
Rattus norvegicus [1] = species on record: Rattus norvegicus; test: Selectivity ratio of Ki for rat NET to Ki for SERT
In short: (§1)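 Ratio of Ki values from rat brain tissue displacement assays: [3H]WIN 35,428 for DAT, [3H]citalopram for SERT, [3H]nisoxetine for NET. Test agents were oxalate salts. Each Ki is the mean of three experiments run in triplicate.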

[2] = target: Sodium-dependent dopamine transporter (Rattus norvegicus, UniProt P23977); test: Displacement of [3H]WIN-35428 from DAT in rat brain; assay type: tissue-based
Sequence of Sodium-dependent dopamine transporter (P23977 whole entry): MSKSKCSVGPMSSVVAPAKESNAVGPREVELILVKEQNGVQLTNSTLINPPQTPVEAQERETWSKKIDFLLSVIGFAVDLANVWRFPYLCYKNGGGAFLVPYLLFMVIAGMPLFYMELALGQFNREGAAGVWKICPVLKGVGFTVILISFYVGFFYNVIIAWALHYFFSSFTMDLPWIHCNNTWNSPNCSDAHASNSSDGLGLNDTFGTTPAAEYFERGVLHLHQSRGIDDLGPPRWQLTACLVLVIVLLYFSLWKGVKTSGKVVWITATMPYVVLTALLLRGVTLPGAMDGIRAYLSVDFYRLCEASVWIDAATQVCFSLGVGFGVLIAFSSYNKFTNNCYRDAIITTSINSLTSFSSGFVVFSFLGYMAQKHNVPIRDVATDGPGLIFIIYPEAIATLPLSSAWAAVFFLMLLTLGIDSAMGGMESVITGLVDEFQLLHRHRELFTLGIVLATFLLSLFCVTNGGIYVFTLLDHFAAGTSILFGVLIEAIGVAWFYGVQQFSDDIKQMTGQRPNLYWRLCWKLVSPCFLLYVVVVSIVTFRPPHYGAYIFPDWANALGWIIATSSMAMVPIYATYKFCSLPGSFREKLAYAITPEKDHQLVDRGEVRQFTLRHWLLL
In short: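 Radioligand displacement from monoamine transporters in rat brain tissue: [3H]WIN 35,428 for DAT, [3H]citalopram for SERT, [3H]nisoxetine for NET. Test agents were used as oxalate salts, and Ki was derived from displacement. Values are mean ± SEM of three experiments, each run in triplicate.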

[3] = target: Sodium-dependent serotonin transporter (Rattus norvegicus, UniProt P31652); test: Displacement of [3H]citalopram from SERT in rat brain; assay type: tissue-based
Sequence of Sodium-dependent serotonin transporter (P31652 whole entry): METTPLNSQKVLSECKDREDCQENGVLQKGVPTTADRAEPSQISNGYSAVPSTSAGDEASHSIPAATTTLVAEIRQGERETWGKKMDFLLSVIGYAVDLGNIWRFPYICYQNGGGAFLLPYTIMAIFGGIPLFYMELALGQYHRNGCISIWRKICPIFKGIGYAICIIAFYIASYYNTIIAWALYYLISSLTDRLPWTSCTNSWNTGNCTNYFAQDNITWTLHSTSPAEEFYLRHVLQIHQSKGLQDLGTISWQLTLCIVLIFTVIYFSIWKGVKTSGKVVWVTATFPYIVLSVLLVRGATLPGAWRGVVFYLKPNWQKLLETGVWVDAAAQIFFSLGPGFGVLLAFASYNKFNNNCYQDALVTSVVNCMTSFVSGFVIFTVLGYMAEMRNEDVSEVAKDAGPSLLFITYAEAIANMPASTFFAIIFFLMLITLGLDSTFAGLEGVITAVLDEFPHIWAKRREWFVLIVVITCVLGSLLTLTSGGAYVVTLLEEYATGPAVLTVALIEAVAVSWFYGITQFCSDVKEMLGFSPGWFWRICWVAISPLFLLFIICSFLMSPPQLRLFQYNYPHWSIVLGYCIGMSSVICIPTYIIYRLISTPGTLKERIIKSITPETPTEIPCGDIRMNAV

Rattus norvegicus [4] = species on record: Rattus norvegicus; test: Selectivity ratio of Ki for rat DAT to Ki for SERT; in short: as §1
Rattus norvegicus [5] = species on record: Rattus norvegicus; test: Selectivity ratio of Ki for rat NET to Ki for DAT; in short: as §1

Sequence of Transporter (Q63380 whole entry): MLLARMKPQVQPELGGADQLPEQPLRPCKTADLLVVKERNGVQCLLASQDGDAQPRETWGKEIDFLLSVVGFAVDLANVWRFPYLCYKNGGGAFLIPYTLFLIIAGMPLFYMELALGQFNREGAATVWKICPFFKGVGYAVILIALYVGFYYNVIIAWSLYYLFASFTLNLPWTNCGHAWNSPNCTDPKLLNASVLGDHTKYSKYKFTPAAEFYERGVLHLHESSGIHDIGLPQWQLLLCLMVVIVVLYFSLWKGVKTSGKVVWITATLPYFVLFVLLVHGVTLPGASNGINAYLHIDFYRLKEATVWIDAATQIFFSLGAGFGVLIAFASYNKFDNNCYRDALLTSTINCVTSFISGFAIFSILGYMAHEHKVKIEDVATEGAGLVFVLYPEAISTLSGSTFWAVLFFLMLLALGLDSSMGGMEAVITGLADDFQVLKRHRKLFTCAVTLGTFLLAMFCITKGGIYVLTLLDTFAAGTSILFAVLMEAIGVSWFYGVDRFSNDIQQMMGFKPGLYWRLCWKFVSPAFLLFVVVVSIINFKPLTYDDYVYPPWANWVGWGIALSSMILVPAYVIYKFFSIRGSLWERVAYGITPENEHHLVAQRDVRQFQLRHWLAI

Compound | pKi (Transporter) | Ratio (Rattus norvegicus [1]) | pKi [2] | pKi [3] | Ratio (Rattus norvegicus [4]) | Ratio (Rattus norvegicus [5])
Clc1ccc(CO[C@@]2(c3ccc(Cl)c(Cl)c3)C[C@H]3CC[C@@H](C2)N3)cc1Cl | 5.59 | 543 | 5.53 | 8.33 | 601 | 0.87
Clc1ccc(CO[C@@]2(c3ccc(Cl)c(Cl)c3)C[C@H]3CC[C@@H](C2)N3)cc1 | – | 246 | – | – | 46 | 5.4
FC(F)(F)c1ccc([C@]2(OCc3ccccc3)C[C@H]3CC[C@@H](C2)N3)cc1 | 5.26 | 10 | 5.86 | 6.27 | 2.6 | 3.9
Clc1ccc([C@]2(OCc3ccccc3)C[C@H]3CC[C@@H](C2)N3)cc1 | 5.76 | 26 | 6.76 | 7.19 | 2.7 | 10
FC(F)(F)c1ccc(C2=CC3CCC(C2)N3)cc1 (centres undefined) | 6.11 | 432 | 5.83 | 8.74 | 830 | –
Clc1ccc(C2=CC3CCC(C2)N3)cc1Cl (centres undefined) | 7.70 | 67 | 7.80 | 9.52 | 53 | 1.3
C1=C(c2ccccc2)CC2CCC1N2 (centres undefined) | 5.89 | 7.3 | 5.91 | 6.75 | 6.9 | 1.1
Clc1ccc(CO[C@@]2(c3ccccc3)C[C@H]3CC[C@@H](C2)N3)cc1 | 7.00 | 17 | 7.66 | 8.21 | 3.6 | 4.6
Clc1ccc(CO[C@@]2(c3ccc(Cl)cc3)C[C@H]3CC[C@@H](C2)N3)cc1 | 5.63 | 23700 | 7.20 | 10.00 | 630 | 38
Clc1ccc(C2=CC3CCC(C2)N3)cc1 (centres undefined) | 6.92 | 43 | 6.64 | 8.55 | 83 | 0.52
Fc1ccc(C2=CC3CCC(C2)N3)cc1 (centres undefined) | – | – | 5.98 | – | 8.2 | 1.9
c1ccc(CO[C@@]2(c3ccccc3)C[C@H]3CC[C@@H](C2)N3)cc1 | – | – | 6.93 | 6.61 | 0.47 | –
Clc1ccc([C@]2(OCc3ccccc3)C[C@H]3CC[C@@H](C2)N3)cc1Cl | 5.91 | 20 | 6.15 | 7.21 | 11 | 1.7
Clc1ccc(CO[C@@]2(c3ccccc3)C[C@H]3CC[C@@H](C2)N3)cc1Cl | 6.00 | 16300 | 7.80 | 10.21 | 258 | 62
